The subject of series [1] is Cryptococcus neoformans. Description: Antimicrobial activity against Cryptococcus neoformans ATCC 90113 by CLSI method. It counts as functional, organism-based.
Series [2] has as its system Aspergillus fumigatus. Description: Antimicrobial activity against Aspergillus fumigatus ATCC 90906 by CLSI method. It counts as functional, organism-based.
The test system of series [3] is Candida albicans. Description: Antimicrobial activity against Candida albicans ATCC 90028 by CLSI method. Type of series: functional, organism-based.
Series [4] deals with HT-29. Nature of the series: Cytotoxicity against human HT-29 cells by sulforhodamine B assay. It counts as functional. The conditions noted are these: read-out: GI50. The procedure, abridged: (§1)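 Run by the NCI Developmental Therapeutics Program on its 60-line human tumour cell panel using the standard procedure. Compounds went through a single-concentration prescreen first, and those active by NCI criteria went on to a five-concentration growth-inhibition test. GI50 is the concentration that cuts growth of treated cells to half that of untreated control cells.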

The subject of series [5] is HCC 2998. Nature of the series: Cytotoxicity against human HCC2998 cells by sulforhodamine B assay. Type of series: functional. The settings on record: read-out: GI50. The procedure, abridged:
as §1

The subject of series [6] is COLO 205. Nature of the series: Cytotoxicity against human COLO205 cells by sulforhodamine B assay. The settings on record: read-out: GI50. It counts as functional. Summed up:
(§2)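 Run at NCI in the DTP 60-cell-line human tumor panel by standard procedure. Compounds were first screened at a single concentration, then tested at five tenfold-spaced concentrations. GI50 is the concentration reducing treated-cell growth to half that of untreated controls; TGI is the concentration completely halting growth.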

The test system of series [7] is RPMI-8226. Description: Cytotoxicity against human RPMI8226 cells by sulforhodamine B assay. It counts as functional. The conditions noted are these: read-out: GI50. Summed up:
(§3)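 NCI Developmental Therapeutics Program 60-cell-line human tumor panel screen, run at NCI. A single-concentration pre-screen was followed by a five-concentration dose-response in 10-fold steps. GI50 is the concentration that reduces growth of treated cells to half that of untreated control cells. TGI is the concentration that completely halts growth.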

The test system of series [8] is A549. Description: Cytotoxicity against human A549 cells by sulforhodamine B assay. Type of series: functional. The conditions noted are these: read-out: GI50. Summed up: as §2
The test system of series [9] is DU-145. Description: Cytotoxicity against human DU145 cells by sulforhodamine B assay. The settings on record: read-out: GI50. It counts as functional. Summed up: as §1
Series [10] deals with PC-3. Description: Cytotoxicity against human PC3 cells by sulforhodamine B assay. It counts as functional. The settings on record: for GI50: read-out: GI50. The procedure, abridged:
as §3

Series [11] deals with UACC-257. Nature of the series: Cytotoxicity against human UACC257 cells by sulforhodamine B assay. It counts as functional. The settings on record: read-out: GI50. Summed up: as §3
Series [12] has as its system NCI-H322M. Nature of the series: Cytotoxicity against human NCI-H322M cells by sulforhodamine B assay. Type of series: functional. The settings on record: read-out: GI50. Summed up: as §3
Series [13] relates to SK-OV-3. Description: Cytotoxicity against human SKOV3 cells by sulforhodamine B assay. Type of series: functional. The conditions noted are these: read-out: GI50. The procedure, abridged:
as §3

For series [14], the system named is SNB-75. Nature of the series: Cytotoxicity against human SNB75 cells by sulforhodamine B assay. The settings on record: read-out: GI50. It counts as functional. The procedure, abridged:
as §3

Series [15] relates to Hs-578T. Nature of the series: Cytotoxicity against human Hs578T cells by sulforhodamine B assay. Type of series: functional. The procedure, abridged:
as §3

In series [16] the test system is KM12. Description: Cytotoxicity against human KM12 cells by sulforhodamine B assay. Type of series: functional. The conditions noted are these: read-out: GI50. Summed up:
as §3

The subject of series [17] is Mycobacterium intracellulare. Description: Antimicrobial activity against Mycobacterium intracellular ATCC 23068 after 5 days by MABA assay. It counts as functional, organism-based. The settings on record: ATCC 23068, 120 h. Summed up:
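M. intracellulare was tested by a modified Franzblau method. Samples were serially diluted in 20% DMSO/saline, run in duplicate, and inocula were adjusted by OD630. […] IC50 is 50% growth inhibition; MIC is the lowest concentration with no detectable growth.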

Series [18] relates to Staphylococcus aureus. Description: Antimicrobial activity against methicillin-resistant Staphylococcus aureus ATCC 43300 by CLSI method. Type of series: functional, organism-based.
Series [19] relates to Fusarium sp. Nature of the series: Antimicrobial activity against Fusarium sp. by CLSI method. It counts as functional, organism-based.
Series [20] relates to Pseudomonas aeruginosa. Description: Antimicrobial activity against Pseudomonas aeruginosa ATCC 27853 by CLSI method. Type of series: functional, organism-based.
A short description of series [21]: Acute toxicity in iv dosed mouse assessed as mortality. The conditions noted are these: in vivo.
Series [22] deals with Escherichia coli. Description: Antimicrobial activity against Escherichia coli ATCC 35218 by CLSI method. It counts as functional, organism-based.

The text below walks through data of ChEMBL document CHEMBL1921722, “In vitro and in vivo evaluation of select kahalalide F analogs with antitumor and antifungal activities” (Bioorg Med Chem, 2011).

Values after ≈ are worked out from the molar mass of the structure shown. Active and inactive are the calls of the source.

As to `C[C@@H]1[C@H](O)[C@@H](C)/C=C/C=C/C=C/C=C/C=C/C=C/C=C/[C@H](O[C@@H]2O[C@H](C)[C@@H](O)[C@H](N)[C@@H]2O)C[C@@H]2O[C@](O)(C[C@@H](O)C[C@@H](O)[C@H](O)CC[C@@H](O)C[C@@H](O)CC(=O)O[C@H]1C)C[C@H](O)[C@H]2C(=O)O` [AMPHOTERICIN B], the MFC in series [1] amounted to 0.06 µM (≈ 0.0554 µg/mL); in [2] it was 2.5 µM (≈ 2.31 µg/mL); in series [3], 1.25 µM (≈ 1.16 µg/mL). Also, the MIC in [1] turned out to be 0.016 µM (≈ 0.0148 µg/mL); in series [2] it was 2.5 µM (≈ 2.31 µg/mL); in series [3], 0.625 µM (≈ 0.578 µg/mL). This compound also gave a 50% inhibitory concentration (IC50) in series [3] of 250 nM.

With `CC(=O)O[C@H]1C(=O)[C@@]2(C)[C@H]([C@H](OC(=O)c3ccccc3)[C@]3(O)C[C@H](OC(=O)[C@H](O)[C@@H](NC(=O)c4ccccc4)c4ccccc4)C(C)=C1C3(C)C)[C@]1(OC(C)=O)CO[C@@H]1C[C@@H]2O` [PACLITAXEL], the GI50 in series [4] is 2 nM; in series [5], 3 nM; in [6] it was 3 nM; in series [7], 2 nM; in series [8], 4 nM; in series [9], 5 nM. In addition, the GI50 stood at 4 nM in [10]; 40 nM in [11]; 13 nM in [12]; 8 nM in series [13]; 4 nM in series [14]; 3 nM in series [15] (read-out: GI50). In addition, the concentration for 50% growth inhibition (GI50) in [16] was 4 nM. For the same compound, the figures for the concentration for total growth inhibition (TGI) in series [10] (read-out: TGI) and in series [15] (read-out: TGI) were 10000 nM and 100 nM, respectively.

On to `O=C(O)c1cn(C2CC2)c2cc(N3CCNCC3)c(F)cc2c1=O` [CIPROFLOXACIN], for which, in [17], the minimal bactericidal concentration (MBC) is above 1 µM and it took 1 µM (≈ 0.331 µg/mL) to inhibit growth (MIC).

Turning to `C/C=C1\NC(=O)[C@H](Cc2ccccc2)NC(=O)[C@@H](C(C)C)NC(=O)[C@@H]([C@H](C)CC)NC(=O)[C@H](NC(=O)[C@H](NC(=O)[C@H](CCCN)NC(=O)[C@H]2CCCN2C(=O)[C@H](NC(=O)[C@@H](NC(=O)[C@@H](NC(=O)[C@H](NC(=O)CCCC(C)C)C(C)C)[C@@H](C)O)C(C)C)C(C)C)[C@H](C)CC)[C@H](C)OC(=O)[C@H](C(C)C)NC1=O` [KAHALALIDE F], the result in series [18], in series [20] and in series [22] was inactive. The outcome in [19] was Active. Moreover, in series [21], the MTD came out at 0.28 mg/kg. Moreover, the results for the MFC in series [1], in series [2] and in series [3] were 5 µM (≈ 7.39 µg/mL), 20 µM (≈ 29.6 µg/mL) and 20 µM (≈ 29.6 µg/mL), respectively. In addition, the MIC in [1] was 5 µM (≈ 7.39 µg/mL); in [2], 10 µM (≈ 14.8 µg/mL); in series [17], above 20 µM; in series [3], 10 µM (≈ 14.8 µg/mL). In addition, the half-maximal inhibitory concentration (IC50) in [17] is above 20000 nM. The compound also came in with an MBC in series [17] above 20 µM. The concentration for 50% growth inhibition (GI50) in series [10] came out at 170 nM.
